SENP1 FRET inh – blocks the human SENP1 SUMO protease catalytic domain | Q9P0U3 | recombinant SENP1 catalytic domain, CyPet-SUMO1-YPet FRET cleavage | inhibition, % at 10 µM | 360,000 compounds, 0.21% hits | AID 624204;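 active means inhibition at least 30% at 10 µM, raw YFP signal under a set limit, fluorescence ratio 0.5 to 1.5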
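Test system: human SENP1 catalytic domain; medium: Tris pH 8 buffer plus EDTA, NaCl, BME, BSA, NP40, catalase; incubation: 50 min reaction at room temperature; technique: FRET, CFP and YFP emission; controls: no-enzyme low control and enzyme-plus-DMSO high control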
Arr AP2 block – human beta-arrestin and AP2 interaction inhibition; inhibition, % at 10 µM; FITC-arrestin peptide / GST-AP2 beads, flow cytometry; AP2 beta2 appendage carries R879A mutation; 340,000 compounds, 0.31% hits;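 active means inhibition above a set limit, near 3 SD of compounds lacking own fluorescence, cut at about 54% in these data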
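System: GST-AP2 R879A bound to glutathione beads, E. coli-expressed. Also added: 50 nM FITC-arrestin peptide. Schedule: compound with beads 12 min RT, then probe 1 h RT. Signal: bead flow cytometry, FITC channel. Read-out basis: percent response.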
hiPSC survival – hiPSC single-cell survival enhancement; ATPlite luminescence; 100% = ROCK inhibitor wells, 0% = DMSO; survival enhancement, % at 20 µM; 360,000 compounds, 0.044% hits; in the data active means survival enhancement above about 18%;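 further: cells exposed to compounds for 16 hours before the ATP read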
GRIN3A LBD mod – modulates the human NR3A ligand-binding domain; NR3A LBD differential scanning fluorimetry, Tm shift; 0% = protein alone, 100% = glycine-bound protein; Tm shift relative to glycine control, % at 25 µM; 340,000 compounds, 2.5% hits;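 active means melting temperature shift of at least 10% of the positive control shift, at one fixed dose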
FAS-TE inh – inhibitors of human fatty acid synthase thioesterase domain; P49327; recombinant FAS-TE, OMFH fluorogenic substrate, fluorescence endpoint; inhibition, % at 15 µM; 360,000 compounds, 0.67% hits; AID 602261;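 active means compounds whose normalised, plate-corrected inhibition of enzyme fluorescence in the single-dose primary screen is 50% or more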
H9c2 protect – modulators protecting cardiomyocytes from myocardial damage | 360,000 compounds, 0.63% hits | protection from H2O2 cell death, % at 20 µM | H9c2 cardiomyocytes, H2O2 injury protection, ATPLite, 2 h;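 active means compounds giving at least 50% protection of heart cells from peroxide-induced death in the single-dose screen, raw or plate-pattern-corrected value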
Each line names hits and unclear results; the compound was inactive in the other large screens. Hits are enriched below; roughly 4% of the tested compounds scored in any of these assays.

O=C(CCN1C(=O)C2CC=C(Cl)CC2C1=O)NCc1ccccc1 (stereo not drawn)	none
CC(=O)NC(c1ccc(F)c(F)c1)c1nc(-c2cccc(C(C)C)c2)cs1 (stereo not drawn)	none (no result: Arr AP2 block, GRIN3A LBD mod)
O=[N+]([O-])c1cccc(-c2cc3ccccc3[nH]2)c1	GRIN3A LBD mod 33.6
C=C1C(=O)OC2C1CCC(C)=C1C(=O)C3OC3(C)C12 (stereo not drawn)	hiPSC survival 27
O=C(Nc1cccnc1Cl)c1ccc(Cl)cc1	none
Cc1ccc2nc(SCc3ccc([N+](=O)[O-])cc3)[nH]c2c1	FAS-TE inh 58
Nc1sccc1C(=O)N1CCN(c2ccccc2)CC1	none (no result: Arr AP2 block, hiPSC survival, GRIN3A LBD mod, FAS-TE inh, H9c2 protect)
CCOC(=O)c1c(NC(=O)CSc2nnc(C)s2)sc2c1CCN(C)C2	none
CCCNC(=O)c1ccc2c(=O)c(O)c(-c3ccc(Cl)c([N+](=O)[O-])c3)[nH]c2c1	H9c2 protect 68.3
CC1Cc2ccccc2N1C(=S)NC(=O)c1cccc(Br)c1 (stereo not drawn)	H9c2 protect 69
CCOC(=O)CNCCC(=O)c1ccc(Br)cc1	GRIN3A LBD mod 22
O=C(Nc1ccc(C(=O)NN2C(=O)c3ccccc3C2=O)cc1)c1ccccc1	GRIN3A LBD mod 24
COc1ccc(S(=O)(=O)N2CCOCC2)cc1NC(=O)C1CCCCN1S(=O)(=O)c1ccccc1 (stereo not drawn)	none
Cn1nccc1C(=O)NC(=S)Nc1sc2c(c1C#N)CCCCC2	none
Cc1ccc(/C=N/NC(=O)c2nnn(-c3nonc3N)c2CSc2ccccc2)cc1	GRIN3A LBD mod 40
C#CCN(C[C@@H]1[C@@H](OC(=O)NCC2CCCCC2)[C@@H](OC(=O)NCC2CCCCC2)Cn2c(=O)n(CCCCCC)c(=O)n21)S(=O)(=O)c1ccc(C)cc1	none (no result: Arr AP2 block, GRIN3A LBD mod)
Cc1cc(C)c2c(N)c(-c3nc4ccccc4[nH]3)sc2n1	none
O=C1N/C(=C/c2cccn2-c2ccccc2)C(=O)N1Cc1ccc(F)cc1	none
Cc1ccc(S(=O)(=O)Nc2ccccc2N(C)S(=O)(=O)c2ccc(C)cc2)cc1	GRIN3A LBD mod 13
CC(=O)NC(c1ccc(F)c(F)c1)c1nc(-c2cnn(C)c2)cs1 (stereo not drawn)	none (no result: Arr AP2 block, GRIN3A LBD mod)
Nc1nonc1-n1nnc(C(=O)N/N=C/c2cc(Br)ccc2O)c1CNc1ccccc1	GRIN3A LBD mod 23
CCOc1ccc(N/C=C/C(=O)c2ccc(OC)cc2)c([N+](=O)[O-])c1	SENP1 FRET inh 37, GRIN3A LBD mod 20
O=C(NCc1ccc(Cl)c(Cl)c1)c1cc(C2CCCCN2C(=O)c2ccccn2)on1 (stereo not drawn)	none (no result: Arr AP2 block, GRIN3A LBD mod)
CC1(C(=O)NS(=O)(=O)c2cccc(C#N)c2)CCN1C(=O)C/C=C/c1ccccc1 (stereo not drawn)	none (no result: Arr AP2 block, GRIN3A LBD mod)
CC(OC(=O)Cn1[nH]c(=O)c2ccccc2c1=O)C(=O)Nc1cccc(Cl)c1 (stereo not drawn)	H9c2 protect 59.1
Oc1ccccc1C=NN1CCCCCC1	none
O=C(N/N=C/c1ccc([N+](=O)[O-])o1)c1cc2ccccc2o1	GRIN3A LBD mod 10
Cc1ccc(C(=O)C2C(=O)C3CCC2C3)cc1 (stereo not drawn)	none (no result: Arr AP2 block, GRIN3A LBD mod)
CCCc1c(C(=O)N/N=C/c2ccc(OCc3ccc(F)cc3)cc2)nnn1-c1nonc1N	none (no result: Arr AP2 block, GRIN3A LBD mod)
Clc1ccc(-c2c[nH]c3ccccc23)nn1	GRIN3A LBD mod 18
OC[C@H]1O[C@@H](c2nc3ccc(-c4nc(-c5cccs5)no4)cc3[nH]2)C[C@@H]1O	none (no result: Arr AP2 block, GRIN3A LBD mod)
CC1(C(=O)NCc2ccc(Cl)cc2)CCN1C(=O)Cc1cccs1 (stereo not drawn)	none (no result: Arr AP2 block, GRIN3A LBD mod)
S=C(NCCc1ccccc1)NCCc1ccccc1	GRIN3A LBD mod 26.0
Cc1cccc(NC(=O)Nc2ccc3c(c2)CCC3)c1	GRIN3A LBD mod 16
CC(=O)c1cc2c(cc1NC(=O)CSc1nnc(C3CC3)n1C)OCO2	none (no result: Arr AP2 block, GRIN3A LBD mod)
O=C(Nc1ccc(COc2ccccc2)cc1)c1cccc([N+](=O)[O-])c1	GRIN3A LBD mod 22
O=[N+]([O-])c1ccc2nc(-c3ccccc3)[nH]c2c1	GRIN3A LBD mod 16.5
O=C(Cn1[nH]c(=O)c2ccccc2c1=O)NC1CCCCCC1	H9c2 protect 77.8
O=[N+]([O-])c1ccc(O)c(-c2nc(-c3ccccc3)c(-c3cccs3)[nH]2)c1	GRIN3A LBD mod 30
CCC(CC)c1nn2c(N)c(/C=C3\C=Nc4ccccc43)c(=O)nc2s1	GRIN3A LBD mod 11
CCCCCCn1c(O)c(/C=C2\C=NN=C2c2ccccc2)sc1=S	GRIN3A LBD mod 35.2
Cc1ccc(NC2=Nc3ccccc3N3C2=Nc2c(c(C)nn2-c2ccccc2)C3c2ccc(O)c(O)c2)cc1 (stereo not drawn)	GRIN3A LBD mod 14.9
CS(=O)(=O)Nc1cccc(NC(=O)c2cccc3c(-c4ccc(F)c(F)c4)coc23)c1	none (no result: Arr AP2 block, GRIN3A LBD mod)
CCN(CC)C(=O)C1=C(C)N(CCCN2CCCC2=O)C(=O)C(CC(=O)NC2CCCC2)C1 (stereo not drawn)	none (no result: Arr AP2 block, GRIN3A LBD mod)
COc1cccc(C(=O)N=c2sc3c(C)ccc(OC)c3n2C)c1	GRIN3A LBD mod 12
COc1ccc(NS(=O)(=O)c2ccc(NC(=O)CCNS(=O)(=O)c3ccc(C)cc3)cc2)cc1	GRIN3A LBD mod 10
COc1ccc(CN2CCN(C(=O)CCC(=O)c3ccc(C)s3)CC2)cc1OC	none
S=c1[nH]c2cc3ccccc3cc2[nH]1	GRIN3A LBD mod 26
COc1cc(/C=C2\SC(=S)N(CC(=O)NC3=NCCS3)C2=O)cc(OC)c1OC	none
Cc1ccc(N2C(=O)CC(N(CCc3ccccc3)C(=S)Nc3ccc(N(C)C)cc3)C2=O)cc1 (stereo not drawn)	none
Cc1onc(-c2c(F)cccc2Cl)c1-c1nnc(-c2cccc3ccccc23)o1	none
COc1cc(/C=C/c2ccc3c(Br)cc(Br)c(O)c3n2)ccc1O	GRIN3A LBD mod 15.9
CN(CC(=O)Nc1cccc(F)c1)C(=O)CCCc1nc2ccccc2c(=O)[nH]1	H9c2 protect 60
Cc1cc(C)cc(NS(=O)(=O)c2cc3[nH]c(=O)c(=O)[nH]c3cc2C)c1	none
Fc1ccc(CCNC(=S)Nc2ccc(F)cc2)cc1	GRIN3A LBD mod 19.5
CN(CC(=O)Nc1cccc(F)c1)C(=O)Cc1n[nH]c(=O)c2ccccc12	H9c2 protect 74
COC(=O)c1cccc(Nc2nc(-c3cccnc3)nc3ccccc23)c1	H9c2 protect 51
COC(=O)NC(=S)Nc1ccc(Oc2ccc(Cl)cc2Cl)c(Cl)c1	GRIN3A LBD mod 16
CCC(Sc1ccc2nnc(-c3cccnc3)n2n1)C(=O)O (stereo not drawn)	hiPSC survival 23
O=C1NC[C@H](CCCCN2CCN(CCc3ccc(O)cc3)C(=O)C2=O)N(CCc2ccc(O)cc2)C1=O	none (no result: Arr AP2 block, GRIN3A LBD mod, H9c2 protect)

Screens: PubChem, several laboratories
